Results published in the M2OR odorant receptor database.

Assays:
Details in all cases: stereoisomer not certain
[1] = biological target: T1, UniProt Q8VF24
T1 sequence (whole entry): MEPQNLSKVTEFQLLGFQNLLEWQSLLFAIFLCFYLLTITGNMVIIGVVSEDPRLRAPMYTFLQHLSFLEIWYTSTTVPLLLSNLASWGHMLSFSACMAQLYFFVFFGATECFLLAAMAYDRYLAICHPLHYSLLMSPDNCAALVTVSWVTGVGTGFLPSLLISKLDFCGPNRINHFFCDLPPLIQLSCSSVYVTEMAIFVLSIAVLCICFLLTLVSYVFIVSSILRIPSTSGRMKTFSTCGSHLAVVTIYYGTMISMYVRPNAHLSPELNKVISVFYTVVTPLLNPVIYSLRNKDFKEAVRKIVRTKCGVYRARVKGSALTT
Summary of the method: (§1)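 Each receptor–molecule pair is labelled responsive or non-responsive (inactive) according to whether the original authors judged the measured signal statistically different from baseline. The data were taken from the main text and supplementary material of published papers and checked for typos and inconsistencies. Assay methods differed by source, with transient luciferase assays in mammalian cell lines being common.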

[2] = biological target: T2, UniProt Q8VF43
T2 sequence (whole entry): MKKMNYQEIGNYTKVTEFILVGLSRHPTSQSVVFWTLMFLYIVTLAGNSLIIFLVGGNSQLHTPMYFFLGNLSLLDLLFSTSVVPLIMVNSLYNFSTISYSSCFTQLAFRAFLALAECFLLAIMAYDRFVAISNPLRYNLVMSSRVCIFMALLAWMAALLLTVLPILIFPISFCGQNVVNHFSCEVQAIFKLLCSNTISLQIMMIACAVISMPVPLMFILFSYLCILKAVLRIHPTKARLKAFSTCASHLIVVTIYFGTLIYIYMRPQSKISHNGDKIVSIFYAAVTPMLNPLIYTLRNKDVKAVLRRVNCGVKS
Summary of the method: as §1

[3] = biological target: T3, UniProt Q8VF44
T3 sequence (whole entry): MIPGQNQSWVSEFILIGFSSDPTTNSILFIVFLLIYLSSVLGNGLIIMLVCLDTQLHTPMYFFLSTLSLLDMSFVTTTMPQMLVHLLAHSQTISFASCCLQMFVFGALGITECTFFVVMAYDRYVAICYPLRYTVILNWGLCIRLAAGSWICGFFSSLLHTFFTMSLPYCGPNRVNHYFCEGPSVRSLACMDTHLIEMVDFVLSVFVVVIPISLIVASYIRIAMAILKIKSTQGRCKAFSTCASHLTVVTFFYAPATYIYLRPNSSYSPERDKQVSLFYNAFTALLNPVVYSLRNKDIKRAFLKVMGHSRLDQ
Summary of the method: as §1

[4] = biological target: T4, UniProt Q8VF52
T4 sequence (whole entry): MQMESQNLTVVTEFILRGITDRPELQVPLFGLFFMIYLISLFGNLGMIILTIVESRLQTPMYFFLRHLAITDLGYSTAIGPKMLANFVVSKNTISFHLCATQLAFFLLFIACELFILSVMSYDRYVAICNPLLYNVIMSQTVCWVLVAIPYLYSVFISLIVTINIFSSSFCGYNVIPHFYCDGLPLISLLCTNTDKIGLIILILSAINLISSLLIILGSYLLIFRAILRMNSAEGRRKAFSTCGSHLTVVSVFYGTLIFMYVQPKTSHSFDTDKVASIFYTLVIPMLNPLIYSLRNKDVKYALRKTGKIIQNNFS
Summary of the method: as §1

[5] = biological target: T5, UniProt Q8VFG6
T5 sequence (whole entry): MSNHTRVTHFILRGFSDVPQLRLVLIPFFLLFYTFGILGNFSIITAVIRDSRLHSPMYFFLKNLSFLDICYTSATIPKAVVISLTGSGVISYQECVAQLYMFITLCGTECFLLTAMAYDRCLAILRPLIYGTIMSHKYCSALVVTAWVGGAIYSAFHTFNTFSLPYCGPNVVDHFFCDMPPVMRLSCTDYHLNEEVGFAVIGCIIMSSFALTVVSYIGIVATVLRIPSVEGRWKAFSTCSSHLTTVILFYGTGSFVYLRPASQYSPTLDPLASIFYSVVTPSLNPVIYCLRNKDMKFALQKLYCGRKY
Summary of the method: as §1

[6] = biological target: T6, UniProt Q8VFM8
T6 sequence (whole entry): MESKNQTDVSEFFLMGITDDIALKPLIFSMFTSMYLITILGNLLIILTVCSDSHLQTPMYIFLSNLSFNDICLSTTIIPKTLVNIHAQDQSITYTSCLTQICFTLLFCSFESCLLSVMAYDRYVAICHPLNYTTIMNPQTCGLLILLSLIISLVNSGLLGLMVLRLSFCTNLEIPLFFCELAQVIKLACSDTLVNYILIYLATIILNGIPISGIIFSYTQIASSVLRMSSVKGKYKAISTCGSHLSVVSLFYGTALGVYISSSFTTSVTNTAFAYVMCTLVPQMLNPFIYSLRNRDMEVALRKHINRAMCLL
Summary of the method: as §1

[7] = biological target: T7, UniProt Q8VFP5
T7 sequence (whole entry): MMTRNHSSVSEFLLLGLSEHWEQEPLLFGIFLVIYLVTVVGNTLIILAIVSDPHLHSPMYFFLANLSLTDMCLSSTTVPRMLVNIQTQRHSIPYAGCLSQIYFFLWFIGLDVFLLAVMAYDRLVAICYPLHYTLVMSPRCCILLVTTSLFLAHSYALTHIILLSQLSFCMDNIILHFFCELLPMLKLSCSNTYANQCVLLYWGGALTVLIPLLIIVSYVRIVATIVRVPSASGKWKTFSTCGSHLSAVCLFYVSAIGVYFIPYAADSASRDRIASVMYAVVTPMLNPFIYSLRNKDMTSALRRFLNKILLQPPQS
Summary of the method: as §1

[8] = biological target: T8, UniProt Q8VFZ6
T8 sequence (whole entry): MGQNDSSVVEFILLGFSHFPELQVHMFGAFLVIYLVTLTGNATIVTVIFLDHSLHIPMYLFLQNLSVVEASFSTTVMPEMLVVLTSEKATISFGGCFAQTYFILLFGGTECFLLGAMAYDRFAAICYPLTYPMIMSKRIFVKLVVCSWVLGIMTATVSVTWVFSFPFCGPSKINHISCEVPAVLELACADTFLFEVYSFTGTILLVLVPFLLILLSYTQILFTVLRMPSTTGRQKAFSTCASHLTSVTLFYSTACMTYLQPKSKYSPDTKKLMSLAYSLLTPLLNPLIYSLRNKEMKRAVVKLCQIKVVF
Summary of the method: as §1

[9] = biological target: T9, UniProt Q8VG01
T9 sequence (whole entry): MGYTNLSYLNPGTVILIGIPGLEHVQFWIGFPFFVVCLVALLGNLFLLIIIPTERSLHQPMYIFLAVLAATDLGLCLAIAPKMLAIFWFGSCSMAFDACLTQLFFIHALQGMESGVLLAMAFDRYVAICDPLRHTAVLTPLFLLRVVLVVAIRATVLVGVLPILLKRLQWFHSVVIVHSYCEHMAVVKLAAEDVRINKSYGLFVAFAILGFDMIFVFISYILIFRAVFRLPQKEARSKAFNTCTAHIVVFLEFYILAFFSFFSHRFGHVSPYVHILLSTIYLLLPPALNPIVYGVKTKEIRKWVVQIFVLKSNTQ
Summary of the method: as §1

[10] = biological target: T10, UniProt Q8VG22
T10 sequence (whole entry): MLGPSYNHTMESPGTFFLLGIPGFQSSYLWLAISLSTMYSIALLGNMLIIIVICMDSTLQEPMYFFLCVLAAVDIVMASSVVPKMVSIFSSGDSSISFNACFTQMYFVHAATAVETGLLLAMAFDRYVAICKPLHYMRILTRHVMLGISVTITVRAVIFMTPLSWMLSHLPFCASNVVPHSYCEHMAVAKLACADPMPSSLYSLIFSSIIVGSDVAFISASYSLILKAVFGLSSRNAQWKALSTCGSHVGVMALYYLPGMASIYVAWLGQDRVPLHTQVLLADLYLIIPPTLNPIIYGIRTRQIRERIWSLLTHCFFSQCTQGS
Summary of the method: as §1

[11] = biological target: UniProt Q8VF73
Summary of the method: as §1

[12] = biological target: UniProt Q8VFB8
Summary of the method: as §1

[13] = biological target: UniProt Q8VFQ6
Summary of the method: as §1

Measured: odorant receptor agonist call;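 also: active if original authors judged signal statistically different from baseline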

Sequence of UniProt Q8VFB8 (Q8VFB8 as listed by the source): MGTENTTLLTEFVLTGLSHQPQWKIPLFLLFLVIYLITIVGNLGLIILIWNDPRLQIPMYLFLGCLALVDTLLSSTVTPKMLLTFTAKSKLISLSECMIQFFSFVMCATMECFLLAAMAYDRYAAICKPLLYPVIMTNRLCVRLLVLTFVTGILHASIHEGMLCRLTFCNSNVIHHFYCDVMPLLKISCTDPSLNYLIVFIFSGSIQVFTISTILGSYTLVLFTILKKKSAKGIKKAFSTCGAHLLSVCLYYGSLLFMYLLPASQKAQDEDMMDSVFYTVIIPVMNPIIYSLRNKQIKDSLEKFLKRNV
Sequence of UniProt Q8VF73 (Q8VF73 as listed by the source): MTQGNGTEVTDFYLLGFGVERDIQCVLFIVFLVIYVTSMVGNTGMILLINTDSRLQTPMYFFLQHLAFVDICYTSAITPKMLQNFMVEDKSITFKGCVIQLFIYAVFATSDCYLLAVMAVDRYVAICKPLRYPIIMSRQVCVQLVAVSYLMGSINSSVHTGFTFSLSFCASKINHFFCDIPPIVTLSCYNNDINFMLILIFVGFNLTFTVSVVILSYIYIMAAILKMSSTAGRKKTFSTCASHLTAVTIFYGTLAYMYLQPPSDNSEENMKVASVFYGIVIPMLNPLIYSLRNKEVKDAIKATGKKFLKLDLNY
Sequence of UniProt Q8VFQ6 (Q8VFQ6 as listed by the source): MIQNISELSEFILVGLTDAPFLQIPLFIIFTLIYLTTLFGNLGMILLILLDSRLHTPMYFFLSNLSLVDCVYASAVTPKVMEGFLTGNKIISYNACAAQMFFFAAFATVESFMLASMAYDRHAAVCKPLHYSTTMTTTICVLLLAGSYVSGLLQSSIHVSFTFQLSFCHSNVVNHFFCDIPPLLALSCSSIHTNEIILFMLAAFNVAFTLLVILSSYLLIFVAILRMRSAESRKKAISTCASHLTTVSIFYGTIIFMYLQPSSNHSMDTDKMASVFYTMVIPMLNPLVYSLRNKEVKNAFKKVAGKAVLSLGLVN

CCCCCCCC(C)=O
not listed: [11] | [12] | [13]
inactive: all other assays above

CCCCC(=O)CC
not listed: [11] | [12] | [13]
inactive: all other assays above

CCCCOC=O
not listed: [11] | [12] | [13]
inactive: all other assays above

O=c1ccc2ccccc2o1
active: [3] | [4] | [11] | [10]
not listed: [2] | [6] | [7]
inactive: all other assays above

CCCCOC(=O)C(C)OC(=O)CCC (centres undefined)
inactive: [1] | [3] | [4] | [5] | [8] | [9] | [10]

CCCCCO
active: [10]
inactive: [1] | [3] | [4] | [5] | [8] | [9]

CSSSC
inactive: [2] | [4] | [6] | [7] | [9]

CC(C)=CCCC(C)CCO (centres undefined)
not listed: [11] | [12] | [13]
inactive: all other assays above

CCC(=O)O
not listed: [11] | [12] | [13]
inactive: all other assays above

CC=C(C)C=O
inactive: [2] | [4] | [6] | [7] | [9]

CCCCCC=O
not listed: [11] | [12] | [13]
inactive: all other assays above

O=C(O)CCCCCCCCC(=O)O
inactive: [2] | [4] | [6] | [7] | [9]

OCCc1ccccc1
inactive: [2] | [4] | [6] | [7] | [9]

CCC=CCCCCC=O
active: [9]
inactive: [2] | [4] | [6] | [7]

CCc1occc(=O)c1O
inactive: [2] | [4] | [6] | [7] | [9]

CCCCC(C)=O
not listed: [11] | [12] | [13]
inactive: all other assays above

C1CCOC1
inactive: [2] | [4] | [6] | [7] | [9]

OCCCCCCCCCO
inactive: [2] | [4] | [6] | [7] | [9]

CCc1ccc(O)cc1
inactive: [2] | [4] | [6] | [7] | [9]

CCCCCCC(C)=O
not listed: [11] | [12] | [13]
inactive: all other assays above

CCCCCCCCCCOC(C)=O
inactive: [2] | [4] | [6] | [7] | [9]

COc1nccnc1C
inactive: [2] | [4] | [6] | [7] | [9]

Cc1ccc(C(C)C)c(O)c1
inactive: [2] | [4] | [6] | [7] | [9]

CCc1nccnc1CC
inactive: [2] | [4] | [6] | [7] | [9]

CC(=O)OC1(C)CCC23CC1C(C)(C)C2CCC3C (centres undefined)
inactive: [6] | [7] | [9]
active: [2] | [4]

CC1CCC(C(C)C)C(=O)C1 (centres undefined)
inactive: [2] | [4] | [6] | [7] | [9]

OCC=Cc1ccccc1
inactive: [2] | [4] | [6] | [7] | [9]

CCCCCCCCCC=CC=O
inactive: [2] | [4] | [6] | [7] | [9]

C=CC(C)=CCC=C(C)CCC=C(C)C
inactive: [2] | [4] | [6] | [7] | [9]

CC(C)CCN
inactive: [2] | [4] | [6] | [7] | [9]

Cc1ccc2c(c1)OCC(=O)CO2
inactive: [2] | [4] | [6] | [7] | [9]
